From ChEMBL document CHEMBL1124614, “A carboxy-terminus truncated analogue of angiotensin II, [Sar1]angiotensin II-(1-7)-amide, provides an entry to a new class of angiotensin II antagonists” (J Med Chem, 1989) come the findings set out here.

Series [1] concerns Rattus norvegicus. Kind of series: Variation in mean arterial pressure produced by angiotensin II, 10 min after administration (dose 10 ug/kg/min) in rats; 50/5. It counts as functional, Artery. In outline: (§1)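 Rats were anesthetized and ganglion-blocked. Antagonist was given by iv infusion in µg/kg per min. The pressor response to angiotensin II (30 ng/kg iv) was measured before infusion, during infusion, and 5, 10, 20, 40 and 60 min after it. Responses are given as % of the pre-infusion control, as mean ± SEM, with n = 4–6 rats.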

The subject of series [2] is Rattus norvegicus. Kind of series: Variation in mean arterial pressure produced by angiotensin II, 20 min after administration (dose 10 ug/kg/min) in rats; 78/5. It counts as functional, Artery. Put shortly:
as §1

Series [3] has as its system Rattus norvegicus. Kind of series: Variation in mean arterial pressure produced by angiotensin II, 40 min after administration (dose 10 ug/kg/min) in rats; 96/4. It counts as functional, Artery. In outline: as §1
The test system of series [4] is Rattus norvegicus. The experiment in a line: Variation in mean arterial pressure produced by angiotensin II, 5 min after administration (dose 10 ug/kg/min) in rats; 29/5. It counts as functional, Artery. Put shortly: as §1
The test system of series [5] is Rattus norvegicus. The experiment in a line: Variation in mean arterial pressure, produced by angiotensin II upon administration at 10 ug/kg/min in rats. It counts as functional, Artery. Put shortly:
as §1

The subject of series [6] is Rattus norvegicus. Kind of series: Variation in mean arterial pressure produced by angiotensin II, 60 min after administration (dose 10 ug/kg/min) in rats; 94/6. It counts as functional, Artery. Put shortly:
as §1

The next series is filed under the species Oryctolagus cuniculus. Kind of series: Tested for antagonist activity in rabbit aortic rings, pA2 values were determined from Schild plots. It counts as functional. The following applies: Aorta, read-out: pA2 (converted). In outline:
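Isolated rabbit aortic rings were used and contraction was recorded. Agonist activity was tested up to 10⁻⁵ M. For antagonism, angiotensin II concentration-response curves were run with and without three antagonist concentrations. pD2 was taken from the curves and pA2 from Schild plots fitted by least squares.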

In series [7] the test system is Rattus norvegicus. Kind of series: Variation in mean arterial pressure produced by angiotensin II, 20 min after administration (dose: 60 ug/kg/min) in rats; 78/5. It counts as functional, Artery. Put shortly: as §1
Series [8] has as its system Rattus norvegicus. Kind of series: Variation in mean arterial pressure produced by angiotensin II, 40 min after administration (dose: 60 ug/kg/min) in rats; 91/4. It counts as functional, Artery. Put shortly: as §1
For series [9], the system named is Rattus norvegicus. Kind of series: Variation in mean arterial pressure produced by angiotensin II, 5 min after administration (dose: 60 ug/kg/min) in rats; 50/5. It counts as functional, Artery. In outline: as §1
For series [10], the system named is Rattus norvegicus. Kind of series: Variation in mean arterial pressure produced by angiotensin II, 60 min after administration (dose: 60 ug/kg/min) in rats; 91/5. It counts as functional, Artery. In outline: as §1
For series [11], the system named is Rattus norvegicus. Kind of series: Variation in mean arterial pressure, produced by angiotensin II upon administration at 60 ug/kg/min in rats; 6/3. It counts as functional, Artery. Put shortly: as §1
The test system of series [12] is Rattus norvegicus. Kind of series: Variation in mean arterial pressure produced by angiotensin II, 10 min after administration (dose: 60 ug/kg/min) in rats; 61/5. It counts as functional, Artery. In outline:
as §1

For series [13], the species on record is Rattus norvegicus. The experiment in a line: Concentration at which compound antagonizes increase in arterial pressure produced by angiotensin II. Particulars: Artery.
The subject of series [14] is Rattus norvegicus. The experiment in a line: Variation in mean arterial pressure produced by angiotensin II, 10 min after administration (dose 30 ug/kg/min) in rats; 63/3. It counts as functional, Artery. Put shortly: as §1
Series [15] concerns Rattus norvegicus. Kind of series: Variation in mean arterial pressure produced by angiotensin II, 20 min after administration (dose 30 ug/kg/min) in rats; 87/4. It counts as functional, Artery. Put shortly:
as §1

Series [16] relates to Rattus norvegicus. The experiment in a line: Variation in mean arterial pressure produced by angiotensin II, 40 min after administration (dose 30 ug/kg/min) in rats; 96/4. It counts as functional, Artery. Put shortly:
as §1

Series [17] concerns Rattus norvegicus. The experiment in a line: Variation in mean arterial pressure produced by angiotensin II, 5 min after administration (dose 30 ug/kg/min) in rats; 35/1. It counts as functional, Artery. In outline:
as §1

For series [18], the system named is Rattus norvegicus. The experiment in a line: Variation in mean arterial pressure produced by angiotensin II, 60 min after administration (dose 30 ug/kg/min) in rats; 97/3. It counts as functional, Artery. In outline:
as §1

The test system of series [19] is Rattus norvegicus. The experiment in a line: Variation in mean arterial pressure, produced by angiotensin II upon administration at 30 ug/kg/min in rats. It counts as functional, Artery. Put shortly: as §1
For another series, the species on record is Canis familiaris. The experiment in a line: Antagonistic effect on aldosterone secretion by zona glomerulosa cells from canine adrenal glands. It counts as functional. Particulars: Canis lupus familiaris; Adrenal gland.
Series [20] in a line: Rate constant was determined for the compound. It counts as ADME.

Peptide text beside a SMILES is read from it.

As to `CNCC(=O)N[C@@H](CCCNC(=N)N)C(=O)N[C@H](C(=O)N[C@@H](Cc1ccc(O)cc1)C(=O)N[C@H](C(=O)N[C@@H](Cc1cnc[nH]1)C(=O)N1CCC[C@H]1C(=O)N[C@@H](C)C(=O)O)C(C)C)C(C)C` [SARALASIN], the Control was determined as 50% in the series with Rattus norvegicus [1]; 78% with Rattus norvegicus [2]; 96% in the series on Rattus norvegicus [3]; 29% in the series with Rattus norvegicus [4]; 0% in the series on Rattus norvegicus [5]; 94% in the series on Rattus norvegicus [6].

In the case of `CC[C@H](C)[C@H](NC(=O)[C@H](Cc1ccc(O)cc1)NC(=O)[C@@H](NC(=O)[C@H](CCCN=C(N)N)NC(=O)CNC)C(C)C)C(=O)N[C@@H](Cc1c[nH]cn1)C(=O)N1CCC[C@H]1C(N)=O`, the Kb in the series filed under Oryctolagus cuniculus was 23.4 nM. In addition, the Control with Rattus norvegicus [7] was found to be 78%; with Rattus norvegicus [8], 91%; with Rattus norvegicus [9], 50%; in the series on Rattus norvegicus [10], 91%; with Rattus norvegicus [11], 6%; in the series on Rattus norvegicus [12], 61%. This compound also had a Concentration (ug min-1 kg-1) in the series listed under Rattus norvegicus [13] of 60.

In the case of `CC[C@H](C)[C@H](NC(=O)[C@H](Cc1ccc(OC)cc1)NC(=O)[C@@H](NC(=O)[C@H](CCCN=C(N)N)NC(=O)CNC)C(C)C)C(=O)N[C@@H](Cc1c[nH]cn1)C(=O)N1CCC[C@H]1C(=O)N[C@@H](Cc1ccccc1)C(=O)O`, the Control with Rattus norvegicus [14] came out at 63%; with Rattus norvegicus [15], 87%; with Rattus norvegicus [16], 96%; with Rattus norvegicus [17], 35%; in the series on Rattus norvegicus [18], 97%; with Rattus norvegicus [19] it was 0%.

Turning to `CC(C)[C@H](NC(=O)[C@H](CCCN=C(N)N)NC(=O)[C@@H](N)CC(=O)O)C(=O)N[C@@H](Cc1ccc(O)cc1)C(=O)N[C@H](C(=O)N[C@@H](Cc1c[nH]cn1)C(=O)N1CCC[C@H]1C(=O)O)C(C)C` (H-DRVYVHP-OH), the Concentration in the series filed under Canis familiaris worked out at 1 mM.

In [20], `CC[C@H](C)[C@H](NC(=O)[C@H](Cc1ccc(O)cc1)NC(=O)[C@@H](NC(=O)[C@H](CCCNC(=N)N)NC(=O)[C@@H](N)CC(=O)O)C(C)C)C(=O)N[C@@H](Cc1cnc[nH]1)C(=O)N1CCC[C@H]1C(=O)N[C@@H](Cc1ccccc1)C(=O)O` [ANGIOTENSIN II] registered a pD2 of 8.98.
